# High-throughput results: PubChem BioAssay, Johns Hopkins Ion Channel Center
# TRPC4 inh = inhibitors of mouse TRPC4 channel; actives 0.39% (n = 300,000); HEK293 TRPC4beta/mu-opioid, DAMGO-evoked Fluo4 calcium flux; active compounds read low; B-score at 10 µM; AID 2247;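 active = B-score over 3 SD under the library average, no early fluorescence shift, positive overall ratio signal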
# Target sequence (Q9QUQ5 whole entry, looked up): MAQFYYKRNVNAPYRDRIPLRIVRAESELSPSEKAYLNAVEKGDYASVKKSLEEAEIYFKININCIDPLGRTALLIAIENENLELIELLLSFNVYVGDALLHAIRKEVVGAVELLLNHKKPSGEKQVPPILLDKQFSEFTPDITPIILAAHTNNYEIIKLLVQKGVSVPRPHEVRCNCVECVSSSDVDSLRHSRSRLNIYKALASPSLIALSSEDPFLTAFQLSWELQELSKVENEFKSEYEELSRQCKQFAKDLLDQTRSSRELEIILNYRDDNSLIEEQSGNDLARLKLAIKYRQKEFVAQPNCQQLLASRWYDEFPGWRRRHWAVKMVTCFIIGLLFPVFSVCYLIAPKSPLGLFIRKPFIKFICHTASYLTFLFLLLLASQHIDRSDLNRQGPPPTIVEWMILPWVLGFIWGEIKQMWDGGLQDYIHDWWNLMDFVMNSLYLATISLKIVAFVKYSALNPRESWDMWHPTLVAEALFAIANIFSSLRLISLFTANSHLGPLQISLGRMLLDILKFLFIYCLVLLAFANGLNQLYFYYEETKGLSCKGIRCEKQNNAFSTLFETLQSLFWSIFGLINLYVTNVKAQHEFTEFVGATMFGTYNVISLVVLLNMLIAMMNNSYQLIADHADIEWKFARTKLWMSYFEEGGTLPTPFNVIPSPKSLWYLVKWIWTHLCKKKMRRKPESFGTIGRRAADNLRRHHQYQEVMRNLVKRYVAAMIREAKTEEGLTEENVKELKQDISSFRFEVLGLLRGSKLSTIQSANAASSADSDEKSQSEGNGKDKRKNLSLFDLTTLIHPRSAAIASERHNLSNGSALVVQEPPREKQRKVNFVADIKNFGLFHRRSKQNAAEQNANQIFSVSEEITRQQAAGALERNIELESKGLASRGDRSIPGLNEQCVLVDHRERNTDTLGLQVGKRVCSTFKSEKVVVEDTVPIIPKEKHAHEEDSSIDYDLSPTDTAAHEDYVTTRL
#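 material = TRPC4beta/mu-opioid receptor HEK293 cell line | probe or stimulus = sequential submaximal and maximal DAMGO stimulation | compound dosing = one concentration per compound | measured by = Fluo4 Ca2+ flux fluorescence | evaluation = integrated fluorescence ratio relative to baseline, converted to per-well B score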
# TRPC6 inh = blocks the mouse TRPC6 cation channel; Q61143; HEK293-TRPC6, membrane potential dye, ACh-evoked depolarization; active compounds read low; B-score at 10 µM; actives 1.1% (n = 310,000);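 active = B-score under library mean minus 3 SD, initial fluorescence not abnormally high, positive integrated signal ratio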;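 note: B-score derived from integrated fluorescence ratio over the kinetic read; more negative B-score means stronger inhibition of depolarization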
# TRPC4 PAM = allosterically enhances the mouse TRPC4 cation channel; HEK293 TRPC4beta/mu-opioid, DAMGO EC20, Fluo-4 Ca2+ flux; active compounds read high; B-score at 10 µM; AID 2227; Q9QUQ5; actives 0.42% (n = 310,000);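 active = B-score of calcium response area above 5 SD of library B-scores, with initial fluorescence ratio within 5 SD of library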
# TRPC4 agonist = TRPC4 (mouse) channel activation. HEK293 TRPC4beta/mu-opioid, Fluo4 calcium fluorescence; active compounds read high. B-score at 10 µM. actives 0.49% (n = 310,000). AID 2237;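 active = B-score above 5 SD of library B-scores, and initial fluorescence ratio not above library mean plus 5 SD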;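 note: positive B-score marks a calcium rise read as TRPC4 activation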
#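 Technique: kinetic Fluo4 calcium fluorescence; Test system: TRPC4beta and mu-opioid receptor HEK293 stable cells; Measure: B-scored integrated calcium fluorescence ratio; Benchmarks: low control buffer alone, high control maximal DAMGO; Schedule: 45 min room-temperature Fluo4 loading, 110 s read.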
# TRPC6 act = mouse TRPC6 channel activation. actives 0.13% (n = 310,000). B-score at 10 µM. HEK293-TRPC6 membrane potential dye fluorescence; active compounds read high. AID 2550. Q61143;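 active = B-score of the integrated fluorescence ratio above library mean plus 3 SD, and starting fluorescence ratio within library mean plus 5 SD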;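 note: higher score means more depolarization so channel activation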
# Kir21 inh = inhibitors of mouse Kir2.1 inward-rectifier potassium channel. AID 1672. HEK293-Kir2.1, FluxOR thallium flux fluorescence; active compounds read low. B-score at 10 µM. actives 0.85% (n = 310,000). P35561;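 active = fluorescence ratio B-score at or below minus 3 SD of library scores, with starting-brightness B-score within 2 SD, cut at about -4.2 in these data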;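 note: channel flux triggered by added potassium and thallium sulfate stimulus; B-score of peak minus minimum fluorescence over baseline after thallium stimulus; more negative B-score means stronger Kir2.1 block with less thallium influx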
# TRPC4 spec 2 = second selectivity test of TRPC6 inhibitors: effect on mouse TRPC4. shares compounds with TRPC6 inh. HEK293 TRPC4/MOR, membrane potential dye fluorescence; channel activated by saturating DAMGO dose. inhibition, % at 10 µM. actives 42% (n = 920);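 active = compounds whose fluorescence signal differed from control wells by over 3 SD, either direction, in both duplicate plates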
# TRPC4 spec = selectivity of TRPC6 inhibitors: effect on mouse TRPC4. shares compounds with TRPC6 inh. HEK293 TRPC4/mu-opioid, membrane potential fluorescence. activity change, negative = inhibition, % at 10 µM. actives 61% (n = 920). AID 2777;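 active = rise or fall in signal beyond 3 SD of buffer-only wells in both replicate plates, either sign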;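 note: integrated kinetic ratio of fluorescence range over baseline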
# HEK293 MPD ctr 2-1 = second check of TRPC6 inhibitor effects in parental HEK293 cells; parental HEK293 membrane potential dye fluorescence; maximal acetylcholine challenge after compound addition; shares compounds with TRPC6 inh; actives 31% (n = 920); signal change vs control, % at 10 µM;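 active = membrane potential signal moving either way by over 3 SD of the maximum-effect control, in both duplicate plates, meaning non-specific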
# HEK293 MPD ctr-1 = checks TRPC6 inhibitor effects in parental HEK293 cells. parental HEK293 membrane potential dye fluorescence. actives 60% (n = 920). membrane potential signal change, % at 10 µM. shares compounds with TRPC6 inh;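 active = membrane potential signal shifting up or down by more than 3 SD of buffer-only wells, on both duplicate plates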
# HEK293 MPD ctr-2 = checks TRPC6 modulator effects in parental HEK293 cells. shares compounds with TRPC6 inh. membrane potential signal change, % at 10 µM. AID 488924. actives 51% (n = 2,400). membrane potential dye fluorescence;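 active = membrane potential signal moves up or down beyond 5 SD from buffer-only wells, on both duplicate plates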
# HEK293 MPD ctr 2-2 = second check of TRPC6 modulator effects in parental HEK293 cells; shares compounds with TRPC6 inh; membrane potential dye fluorescence; after compound, maximal acetylcholine stimulation; inhibition, % at 10 µM; actives 14% (n = 2,400); AID 488926;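 active = membrane potential signal drops by more than 5 SD from the mean control signal, in both duplicate plates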
# TRPC4/MOR mod = mouse TRPC4 off-target activity of TRPC6 modulators | actives 69% (n = 2,400) | AID 488927 | shares compounds with TRPC6 inh | percent change from control (negative = decrease, positive = increase), % at 10 µM | HEK293 TRPC4/mu-opioid, membrane potential fluorescence;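 active = membrane potential signal moved up or down beyond 5 SD of buffer control wells, in both duplicate plates, actives on both sides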
# TRPC4 ctr inh 2 = second check of whether TRPC6 modulators also affect mouse TRPC4; shares compounds with TRPC6 inh; HEK293 TRPC4/mu-opioid, membrane potential dye fluorescence; stimulated with maximal-effect DAMGO; inhibition, % at 10 µM; actives 55% (n = 2,400); AID 488928;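 active = drop in membrane potential signal beyond 5 SD of the control wells in both duplicate plates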;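 note: TRPC4 counter screen for TRPC6 hits run under conditions tuned for TRPC6 not TRPC4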
# TRPC6 block conf = mouse TRPC6 inhibitor confirmation | inhibition, % at 10 µM | AID 488960 | shares compounds with TRPC6 inh | actives 43% (n = 3,300) | HEK293-TRPC6, membrane potential dye, ACh-evoked depolarization;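 active = fluorescence ratio falls more than 5 SD below the full-stimulation control mean, in both duplicate runs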;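 note: integrated fluorescence ratio of peak minus minimum over baseline after agonist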
# TRPC6 act conf = mouse TRPC6 activator confirmation. shares compounds with TRPC6 inh. HEK293-TRPC6 membrane potential dye fluorescence, FDSS. activation, % at 10 µM. actives 11% (n = 2,800);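 active = ratio signal rise beyond 5 SD above unstimulated control wells' mean, seen in both duplicate runs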
# Hits are given with their value; . = inactive; / = no result shown. Only some compounds are listed: those with a hit (about 2.9% of all), similar ones and a draw of the others.
SMILES,TRPC4 inh,TRPC6 inh,TRPC4 PAM,TRPC4 agonist,TRPC6 act,Kir21 inh,HEK293 MPD ctr-2,HEK293 MPD ctr 2-2,TRPC4/MOR mod,TRPC4 ctr inh 2,TRPC6 block conf,TRPC6 act conf,others
CCN(CC)S(=O)(=O)c1ccc(C)c(NC(=O)COC(=O)CN2C(=O)NC(C)(C)C2=O)c1,.,.,.,.,.,.,/,/,/,/,/,/,
CCCC(O)(c1ccccc1)C(CN1CCOCC1)c1ccccc1 (stereo not drawn),.,.,.,.,.,.,/,/,/,/,/,/,
CCOC(=O)c1ccc(NC(=O)CCc2ccc(CC)o2)cc1,.,-12,.,.,.,.,/,/,/,/,.,/,TRPC4 spec 2=.;TRPC4 spec=.;HEK293 MPD ctr 2-1=.;HEK293 MPD ctr-1=.
Cc1cccc(OCC(O)Cn2c(=N)n(Cc3ccccc3)c3ccccc32)c1 (stereo not drawn),.,-5.7,.,55,.,-10,145%,.,68%,112%,50%,/,
C(=N\Nc1ncnc2sc3c(c12)CCC3)/c1ccncc1,.,.,.,.,.,.,/,/,/,/,/,/,
Cc1cccc(C(=O)NNC2=C(C(=O)C(F)(F)F)CCC2)c1O,.,-7.6,.,.,.,.,/,/,/,/,.,.,TRPC4 spec 2=.;TRPC4 spec=-12%;HEK293 MPD ctr 2-1=.;HEK293 MPD ctr-1=-190%
CCCCc1cc(=O)oc2cc(C)cc(OCC(=O)NCc3ccncc3)c12,.,-7.4,.,.,.,.,.,.,.,.,.,.,
COc1ccc(N=c2cc(-c3ccc(O)cc3)oc3ccccc23)cc1,.,-6.1,.,.,.,.,-94%,.,-28%,64%,41%,.,
CCCCCCCCCC(=O)N[C@H](CN1CCOCC1)[C@H](O)c1ccccc1,.,.,.,.,.,.,/,/,/,/,/,/,
Cc1cc(C)n(-c2nc(NCc3cccnc3)c3c4c(sc3n2)COC(C)(C)C4)n1,.,-7.43,.,.,.,.,/,/,/,/,.,.,TRPC4 spec 2=.;TRPC4 spec=.;HEK293 MPD ctr 2-1=.;HEK293 MPD ctr-1=.
O=C(c1ccccc1Cl)N1CCN(Cc2ccc3c(c2)OCO3)CC1,.,.,.,.,13,.,.,.,.,.,.,32%,
CCOC(=O)c1ccc(NC(=O)NCCc2cnc[nH]2)cc1,.,-6.8,.,175,.,.,/,/,/,/,.,.,TRPC4 spec 2=69%;TRPC4 spec=64%;HEK293 MPD ctr 2-1=.;HEK293 MPD ctr-1=.
CN(C)CCC(=O)N1c2ccccc2Sc2ccc(Cl)cc21,.,-8.5,.,.,.,.,/,/,/,/,59%,/,TRPC4 spec 2=.;TRPC4 spec=4.2%;HEK293 MPD ctr 2-1=.;HEK293 MPD ctr-1=7.7%
CN(C)CCNC(=O)c1c(NC(=O)c2ccccc2)sc2c1CCCC2,.,-5.6,.,97,.,.,-150%,.,-24%,80%,53%,.,
O=C1C(NS(=O)(=O)c2ccc(Br)cc2)=C(N2CCCCC2)C(=O)c2ccccc21,.,-6.32,.,.,.,.,.,.,-19.5%,72.5%,.,.,
CCOC(=O)C1(CCOc2ccccc2)CCN(Cc2ccc(O)c(Cl)c2)CC1,.,.,.,.,.,.,/,/,/,/,/,/,
O=C(Cc1c(Cl)cccc1Cl)OCC(=O)N1CCN(C(=O)c2ccco2)CC1,.,.,.,.,.,.,/,/,/,/,/,/,
CCN(CC)c1ccc(C=C2C(=O)OC(C)(C(C)(C)C)OC2=O)cc1 (stereo not drawn),.,.,.,.,46,.,.,.,102%,.,.,.,
CCOC(=O)C1(CC2CC2)CCN(Cc2cn[nH]c2-c2cccc(F)c2)CC1,.,.,.,.,.,.,/,/,/,/,/,/,
CCN(CC)CCOC(=O)C1(c2ccccc2)CCCC1,.,-9.16,.,.,.,.,/,/,/,/,74.3%,/,TRPC4 spec 2=.;TRPC4 spec=16.5%;HEK293 MPD ctr 2-1=-2.5%;HEK293 MPD ctr-1=15.2%
O=C(NCc1ccc(F)cc1)C(=O)NCC1OCCN1C(=O)c1cccs1 (stereo not drawn),.,.,.,.,.,.,/,/,/,/,/,/,
CC(=O)c1ccccc1OCC(O)CN1CCN(CCN2C(=O)c3cccc4cccc(c34)C2=O)CC1 (stereo not drawn),.,.,.,.,.,.,/,/,/,/,/,/,
O=[N+]([O-])c1ccc(S(=O)(=O)NCC(c2cccnc2)N2CCc3ccccc32)cc1 (stereo not drawn),.,.,.,.,.,.,/,/,/,/,/,/,
CCN1CCN(C2=C(NS(=O)(=O)c3ccc(NC(C)=O)cc3)C(=O)c3ccccc3C2=O)CC1,.,.,.,.,.,.,/,/,/,/,/,/,
CC1CCN(C2=C(NS(=O)(=O)c3ccccc3)C(=O)c3ccccc3C2=O)CC1,.,-7.69,.,.,.,.,.,.,-27.0%,82.0%,.,.,
SMILES,TRPC4 inh,TRPC6 inh,TRPC4 PAM,TRPC4 agonist,TRPC6 act,Kir21 inh,HEK293 MPD ctr-2,HEK293 MPD ctr 2-2,TRPC4/MOR mod,TRPC4 ctr inh 2,TRPC6 block conf,TRPC6 act conf,others
CCN(CC)S(=O)(=O)c1ccc(NC(=O)CNC2CCCCC2)cc1,.,-5.3,.,.,.,.,.,.,.,58%,46%,.,
CCOC(=O)CCS(=O)(=O)c1nc(-c2ccccc2)cc(C(F)(F)F)n1,.,.,.,.,.,.,/,/,/,/,/,/,
Cc1nn(Cc2ccc(F)cc2Cl)c(C)c1[N+](=O)[O-],.,.,.,.,.,.,/,/,/,/,/,/,
COC(=O)C1=C(C)N(C)C(=O)NC1c1ccsc1 (stereo not drawn),.,.,.,.,.,.,/,/,/,/,/,/,
Cc1cc(/C=N/n2c(COc3ccccc3C)nc3ccccc3c2=O)c(O)c([N+](=O)[O-])c1,.,.,.,.,.,.,/,/,/,/,/,/,
CCCn1c(C(C)Nc2nc(-c3ccc(Cl)c([N+](=O)[O-])c3)cs2)nc2cc(Cl)c(N3CCCCC3)cc21 (stereo not drawn),.,.,.,.,.,.,/,/,/,/,/,/,
